# Data: ChEMBL document CHEMBL4351026, “Antifungal activity, mode of action variability, and subcellular distribution of coumarin-based antifungal azoles” (Eur J Med Chem, 2019)
# pIC50: −log10 of the molar value. The source made the active and inactive calls. The rule behind the calls is not given here.
# Columns and labels:
# [1] = test system: Meyerozyma guilliermondii; assay: Antifungal activity against Candida guilliermondii T-47 assessed as reduction in fungal cell growth incubated for 24 hrs by MTT based broth double dilution method; type: functional; conditions: T-47, 24 h
# Outline: (§1)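 Broth double-dilution in Casitone broth. Starter cultures were grown 24 or 48 h at 37 °C, 5% CO₂, diluted 1:100, and added to serial two-fold dilutions at 64 to 0.007 µg/mL. Final inoculum was 5 x 10^4 to 5 x 10^5 CFU/mL; DMSO was 0.0012–1.3%. Plates were incubated at 37 °C, 5% CO₂, then MTT was added for 2 h. MIC followed CLSI M27-A3. Triplicates, two independent experiments.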
# [2] = test system: HEK-293T; assay: Cytotoxicity against human HEK293T cells assessed as reduction in cell viability at 5 to 50 uM incubated for 24 hrs by XTT assay; type: cell-based
# Outline: (§2)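 HEK-293T were grown in DMEM with 10% FBS; HepG2 in RPMI with 15% FBS; both at 37 °C, 5% CO₂. Cells (4000 HepG2 or 7000 HEK-293T per well) were seeded on poly-D-lysine wells. After 24 h the medium was renewed and compounds added at 5–50 µM from 1 mM stocks in 10% DMSO/0.3% Tween/PBS. After 24 h more, XTT was added for 2 h at 37 °C; absorbance was read at 475 nm against 660 nm reference.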
# [3] = test system: Nakaseomyces glabratus; assay: Antifungal activity against Candida glabrata ATCC 66032 assessed as reduction in fungal cell growth incubated for 24 hrs by MTT based broth double dilution method; type: functional; conditions: ATCC 66032, 24 h; outline: as §1
# [4] = test system: Candida albicans; assay: Antifungal activity against Candida albicans SN152 assessed as reduction in fungal cell growth incubated for 48 hrs by MTT based broth double dilution method; type: functional; conditions: SN152, 48 h; outline: as §1
# [5] = test system: Candida parapsilosis; assay: Antifungal activity against Candida parapsilosis ATCC 90018 assessed as reduction in fungal cell growth incubated for 24 hrs by MTT based broth double dilution method; type: functional; conditions: Lodderomyces parapsilosis, ATCC 90018, 24 h; outline: as §1
# [6] = test system: Candida dubliniensis; assay: Antifungal activity against Candida dubliniensis T-99 assessed as reduction in fungal cell growth incubated for 24 hrs by MTT based broth double dilution method; type: functional; conditions: T-99, 24 h; outline: as §1
# [7] = test system: Candida albicans; assay: Antifungal activity against Candida albicans SN152 assessed as reduction in fungal cell growth incubated for 24 hrs by MTT based broth double dilution method; type: functional; conditions: SN152, 24 h; outline: as §1
# [8] = test system: Candida albicans; assay: Antifungal activity against Candida albicans ATCC 90028 assessed as reduction in fungal cell growth incubated for 24 hrs by MTT based broth double dilution method; type: functional; conditions: ATCC 90028, 24 h; outline: as §1
# [9] = test system: Nakaseomyces glabratus; assay: Antifungal activity against Candida glabrata ATCC 2001 assessed as reduction in fungal cell growth incubated for 24 hrs by MTT based broth double dilution method; type: functional; conditions: ATCC 2001, 24 h; outline: as §1
# [10] = test system: Nakaseomyces glabratus; assay: Antifungal activity against Candida glabrata 192 assessed as reduction in fungal cell growth incubated for 24 hrs by MTT based broth double dilution method; type: functional; conditions: Nakaseomyces glabratus, 192, 24 h; outline: as §1
# [11] = test system: HepG2; assay: Cytotoxicity against human HepG2 cells assessed as reduction in cell viability at 5 to 50 uM incubated for 24 hrs by XTT assay; type: cell-based; conditions: hepg2, 24 h; outline: as §2
# [12] = test system: Candida albicans; assay: Antifungal activity against Candida albicans P-87 assessed as reduction in fungal cell growth incubated for 24 hrs by MTT based broth double dilution method; type: functional; conditions: P-87, 24 h; outline: as §1
# [13] = Cytotoxicity against human HEK293T cells assessed as reduction in cell viability at 5 to 50 uM incubated for 24 hrs by XTT assay relative to control; type: cell-based, HEK-293T; conditions: HEK293T cells, read-out: INH
# Outline: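 HEK-293T cells were grown in DMEM with 10% FBS, 1% NEAA, 1% pyruvate and pen-strep-nystatin at 37 °C and 5% CO2. 7000 cells/well were seeded on poly-D-lysine-coated wells. After 24 h the medium was renewed and compounds were added at 5–50 µM from 1 mM stocks in 10% DMSO/0.3% Tween/PBS. After 24 h, XTT was added for 2 h at 37 °C, with absorbance read at 475 nm (reference 660 nm).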
# [14] = test system: Candida parapsilosis; assay: Antifungal activity against Candida parapsilosis ATCC 22019 assessed as reduction in fungal cell growth incubated for 24 hrs by MTT based broth double dilution method; type: functional; conditions: Lodderomyces parapsilosis, ATCC 22019, 24 h; outline: as §1
# [15] = test system: Nakaseomyces glabratus; assay: Antifungal activity against Candida glabrata ATCC 66032 assessed as reduction in fungal cell growth incubated for 48 hrs by MTT based broth double dilution method; type: functional; conditions: ATCC 66032, 48 h; outline: as §1
# [16] = Cytotoxicity against human HepG2 cells assessed as reduction in cell viability at 5 to 50 uM incubated for 24 hrs by XTT assay relative to control; type: cell-based; conditions: read-out: INH
# Outline: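 HepG2 cells were maintained in RPMI with 15% FBS, 1% NEAA, 1% pyruvate and pen-strep-nystatin at 37 °C and 5% CO2. 4000 cells/well were plated on poly-D-lysine coating and given fresh medium after 24 h. Compounds were dosed at 5–50 µM from 1 mM stocks in 10% DMSO/0.3% Tween/PBS and incubated 24 h. Viability was read by XTT (2 h, 37 °C) at 475 nm against 660 nm.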
# [17] = target: Cytochrome P450 3A4 (Homo sapiens, UniProt P08684); assay: Inhibition of recombinant human CYP3A4 using Luciferin-PPXE as substrate preincubated for 10 mins followed by NADPH addition measured after 15 mins by luminometric method; type: ADME
# Outline: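 P450-Glo luminescent assay, Luciferin-PPXE substrate. Compound was mixed with membranes containing recombinant human CYP3A4; controls were vehicle with membranes lacking CYP3A4. After 10 min preincubation at 37 °C, NADPH regeneration reagent was added and the mixture kept 15 min at 37 °C. Luciferin detection reagent stopped the reaction; after 20 min at room temperature, luminescence was read. Duplicates.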
# [18] = test system: Nakaseomyces glabratus; assay: Antifungal activity against Candida glabrata 192 assessed as reduction in fungal cell growth incubated for 48 hrs by MTT based broth double dilution method; type: functional; conditions: Nakaseomyces glabratus, 192, 48 h; outline: as §1
# [19] = test system: Candida albicans; assay: Antifungal activity against Candida albicans ATCC 90028 assessed as reduction in fungal cell growth incubated for 48 hrs by MTT based broth double dilution method; type: functional; conditions: ATCC 90028, 48 h; outline: as §1
# [20] = test system: Candida albicans; assay: Antifungal activity against ERG11/ERG3 knocked out Candida albicans SN152 assessed as zone of inhibition at 25 ug […] by disk diffusion method; type: functional, organism-based
# [21] = test system: Candida albicans; assay: Antifungal activity against Candida albicans SN152 assessed as zone inhibition at 25 ug incubated for 24 hrs by disk diffusion method; type: functional, organism-based
# Outline: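 Strains were streaked on YPD agar and grown at 30 °C: 24 h for parental SN152, 48 h for the erg11ΔΔ erg3ΔΔ mutant. Colonies were suspended in PBS and adjusted to OD 0.02 (SN152) or 0.03 (mutant), then spread on Casitone plates. A 6-mm disk loaded with 25 µg compound was placed centrally. Plates were incubated at 30 °C and photographed after 24 h.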
# [22] = Drug distribution in Candida albicans SN152 assessed as subcellular compound distribution at 10 uM incubated for 60 mins by fluorescent imaging analysis; type: ADME; conditions: 1 h
# Outline: (§3)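 Yeast were grown overnight at 30 °C in YPD liquid, diluted 1:10, and grown 2 h at 30 °C to log phase. Fluorescent azole was added at 10 µM final and incubated 60 min in the dark. Cells were washed once in PBS and imaged on slides in bright field and fluorescence (ex 427 nm, em 510 nm).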
# [23] = Drug distribution in Candida glabrata 2001 assessed as subcellular compound distribution at 10 uM incubated for 60 mins by fluorescent imaging analysis; type: ADME; conditions: nakaseomyces glabratus, 1 h; outline: as §3
# Sequence of Cytochrome P450 3A4 (P08684 whole entry): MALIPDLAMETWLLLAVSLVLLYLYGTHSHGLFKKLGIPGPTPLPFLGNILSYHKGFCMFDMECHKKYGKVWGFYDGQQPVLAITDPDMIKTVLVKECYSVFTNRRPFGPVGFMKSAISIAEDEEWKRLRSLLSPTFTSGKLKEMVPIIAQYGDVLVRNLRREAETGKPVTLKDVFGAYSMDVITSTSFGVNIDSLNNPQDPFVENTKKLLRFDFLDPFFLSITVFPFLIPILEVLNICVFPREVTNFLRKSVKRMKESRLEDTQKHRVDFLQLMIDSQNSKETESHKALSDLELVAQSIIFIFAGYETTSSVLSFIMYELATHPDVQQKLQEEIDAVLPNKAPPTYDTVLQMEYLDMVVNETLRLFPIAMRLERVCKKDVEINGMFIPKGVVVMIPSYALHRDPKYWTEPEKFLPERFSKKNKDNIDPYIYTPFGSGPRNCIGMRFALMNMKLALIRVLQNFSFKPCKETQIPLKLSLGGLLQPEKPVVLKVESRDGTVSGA
structure (smiles),measurement,setting,value
CCC(CC)Oc1ccc2cc(C(=O)NCC(O)(Cn3cncn3)c3ccc(Cl)cc3Cl)c(=O)oc2c1 (racemic),MIC,[1],0.5 µg/mL
same,Activity,[2],Non-Toxic
same,MIC,[3],> 64 µg/mL
same,MIC,[4],0.06 µg/mL
same,MIC,[5],0.25 µg/mL
same,MIC,[6],0.5 µg/mL
same,MIC,[7],0.06 µg/mL
same,MIC,[8],0.06 µg/mL
same,MIC,[9],> 64 µg/mL
same,MIC,[10],2 µg/mL
same,Activity,[11],Non-Toxic
same,MIC,[12],0.03 µg/mL
same,"cytotoxicity at 24 h, up to 50 µM",[13],< 40%
same,MIC,[14],0.5 µg/mL
same,MIC,[15],> 64 µg/mL
same,"cytotoxicity at 24 h, up to 50 µM",[16],< 40%
same,pIC50,[17],≤ 5.60
same,MIC,[18],> 64 µg/mL
same,MIC,[19],0.06 µg/mL
CCC(CC)Oc1ccc2cc(C(=O)NCC(O)(Cn3ccnc3)c3ccc(Cl)cc3Cl)c(=O)oc2c1 (racemic),MIC,[1],0.25 µg/mL
same,Activity,[2],Non-Toxic
same,MIC,[3],2 µg/mL
same,MIC,[4],0.06 µg/mL
same,MIC,[5],0.125 µg/mL
same,MIC,[6],0.25 µg/mL
same,MIC,[7],0.06 µg/mL
same,MIC,[8],0.03 µg/mL
same,MIC,[9],2 µg/mL
same,MIC,[10],0.5 µg/mL
same,Activity,[11],Non-Toxic
same,MIC,[12],0.06 µg/mL
same,"cytotoxicity at 24 h, up to 50 µM",[13],< 40%
same,MIC,[14],0.5 µg/mL
same,MIC,[15],> 64 µg/mL
same,"cytotoxicity at 24 h, up to 50 µM",[16],< 40%
same,pIC50,[17],6.60
same,MIC,[18],1 µg/mL
same,MIC,[19],0.06 µg/mL
CCN(CC)c1ccc2cc(C(=O)NCC(O)(Cn3ccnc3)c3ccc(F)cc3F)c(=O)oc2c1 (racemic),MIC,[1],0.5 µg/mL
same,inhibition zone (IZ),[20],Active
same,inhibition zone (IZ),[21],Active
same,MIC,[3],8 µg/mL
same,MIC,[4],0.125 µg/mL
same,MIC,[5],0.015 µg/mL
same,MIC,[6],0.5 µg/mL
same,MIC,[7],0.06 µg/mL
same,MIC,[8],0.015 µg/mL
same,MIC,[9],8 µg/mL
same,MIC,[10],2 µg/mL
same,MIC,[12],0.06 µg/mL
same,MIC,[14],0.125 µg/mL
same,MIC,[15],32 µg/mL
same,pIC50,[17],5.88
same,Drug uptake,[22],Active
same,Drug uptake,[23],Active
same,MIC,[18],4 µg/mL
same,MIC,[19],0.06 µg/mL
CC(=O)N1CCN(c2ccc(OCC3COC(Cn4ccnc4)(c4ccc(Cl)cc4Cl)O3)cc2)CC1 (racemic) [KETOCONAZOLE],MIC,[1],0.007 µg/mL
same,inhibition zone (IZ),[20],Active
same,inhibition zone (IZ),[21],Active
same,Activity,[2],Toxic
same,MIC,[3],1 µg/mL
same,MIC,[4],0.007 µg/mL
same,MIC,[5],0.007 µg/mL
same,MIC,[6],0.007 µg/mL
same,MIC,[7],0.007 µg/mL
same,MIC,[8],0.007 µg/mL
same,MIC,[9],1 µg/mL
same,MIC,[10],0.06 µg/mL
same,Activity,[11],Toxic
same,MIC,[12],0.007 µg/mL
same,"cytotoxicity at 24 h, up to 50 µM",[13],< 40%
same,MIC,[14],0.007 µg/mL
same,MIC,[15],4 µg/mL
same,"cytotoxicity at 24 h, up to 50 µM",[16],< 40%
same,MIC,[18],0.125 µg/mL
same,MIC,[19],0.007 µg/mL
